Assay results taken from ChEMBL document CHEMBL1671834, “Novel 3-aryl indoles as progesterone receptor antagonists for uterine fibroids” (ACS Med Chem Lett, 2011).
Activity calls are given as the source filed them. The calls are words filed in the database; no cut-off is given here.

Tests used:
[1] = target: T1, Mineralocorticoid receptor (Homo sapiens, UniProt P08235); test: Antagonist activity at human mineralocorticoid receptor expressed in HEK293 cells assessed as inhibition of […]-induced transcriptional activity by GRE-driven luciferase reporter gene assay; type: functional, cell-based
T1 sequence (P08235 whole entry): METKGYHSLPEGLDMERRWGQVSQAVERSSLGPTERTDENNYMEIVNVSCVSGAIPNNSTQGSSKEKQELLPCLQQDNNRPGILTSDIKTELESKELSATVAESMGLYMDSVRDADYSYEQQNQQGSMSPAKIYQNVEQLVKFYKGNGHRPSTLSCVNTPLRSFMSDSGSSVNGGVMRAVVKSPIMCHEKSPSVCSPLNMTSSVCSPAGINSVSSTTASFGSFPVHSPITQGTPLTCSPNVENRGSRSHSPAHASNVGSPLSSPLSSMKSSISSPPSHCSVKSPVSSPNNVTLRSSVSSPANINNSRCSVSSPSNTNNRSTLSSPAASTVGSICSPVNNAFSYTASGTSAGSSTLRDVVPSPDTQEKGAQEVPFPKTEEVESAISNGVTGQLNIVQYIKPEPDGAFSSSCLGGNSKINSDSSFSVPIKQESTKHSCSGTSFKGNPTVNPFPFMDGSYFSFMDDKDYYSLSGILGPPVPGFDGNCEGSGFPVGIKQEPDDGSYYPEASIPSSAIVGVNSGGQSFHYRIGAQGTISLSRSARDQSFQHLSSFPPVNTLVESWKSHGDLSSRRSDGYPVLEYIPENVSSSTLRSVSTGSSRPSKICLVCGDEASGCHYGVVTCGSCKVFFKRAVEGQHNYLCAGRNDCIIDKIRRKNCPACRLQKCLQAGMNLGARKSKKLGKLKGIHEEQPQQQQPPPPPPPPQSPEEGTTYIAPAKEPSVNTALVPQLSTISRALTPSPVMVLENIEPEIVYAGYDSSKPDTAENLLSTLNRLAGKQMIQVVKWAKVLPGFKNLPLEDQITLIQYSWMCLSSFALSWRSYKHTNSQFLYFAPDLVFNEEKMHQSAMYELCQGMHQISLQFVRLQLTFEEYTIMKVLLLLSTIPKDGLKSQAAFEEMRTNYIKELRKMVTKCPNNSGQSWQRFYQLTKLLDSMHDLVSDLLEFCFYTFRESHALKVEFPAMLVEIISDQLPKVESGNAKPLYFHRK
Outline: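 Transcription assay in HEK293 cells cotransfected with full-length human receptor. Values are geometric means of at least duplicate determinations.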

[2] = Tmax in rat; type: ADME, organism-based; settings: in vivo
Outline: (§1)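 Compound given to rats as an oral suspension. Bioavailability, tmax, elimination half-life, volume of distribution and clearance determined.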

[3] = Elimination half life in rat; type: ADME, organism-based; settings: in vivo; outline: as §1
Oryctolagus cuniculus [4] = test: Antagonist activity at progesterone receptor in estrogen-primed immature New Zealand White rabbit assessed as inhibition of progesterone-induced endometrial transformation at 1 mg/kg, sc by McPhail assay; type: functional, organism-based; design: dose 1 mg/kg
Outline: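 Immature rabbits primed with estrogen, given progesterone 1 mg/kg with test compound at various sc doses. Endometrial transformation scored by McPhail Index.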

[5] = Oral bioavailability in rat; type: ADME, organism-based; settings: in vivo; outline: as §1
[6] = Volume of distribution in rat; type: ADME, organism-based; settings: in vivo; outline: as §1
[7] = Clearance in rat; type: ADME, organism-based; settings: in vivo; outline: as §1
Rattus norvegicus = test: Antagonist activity at progesterone receptor in orally dosed ovariectomized Sprague-Dawley rat assessed as reversal of R5020-induced down-regulation of estradiol-induced increase in complement 3 mRNA expression by C3 rat uterine assay; type: functional; settings: po
Outline: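 Ovariectomized rats dosed orally (mg/kg dose response). Estrogen (E2, 0.05 mg/kg) induces complement C3 mRNA in uterus. Progestin R5020 (0.1 mg/kg) down-regulates it. Read-out is reversal of the R5020 effect, expressed as fold over asoprisnil (5 mg/kg). ED50 derived from the dose response.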

Oryctolagus cuniculus [8] = test: Agonist activity at progesterone receptor in estrogen-primed immature New Zealand White rabbit assessed as stimulation of progesterone-induced endometrial transformation at 30 mg/kg, sc by McPhail assay; type: functional, organism-based; design: dose 30 mg/kg
Outline: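 Immature rabbits primed with estrogen, dosed sc without progesterone. Endometrial transformation scored by McPhail Index.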

Row | IC50 [1] [µM] | SMILES | other results
1 | 2.42 | COc1cc(-c2cn(C(C)C)c3cc(NS(C)(=O)=O)ccc23)ccc1C#N | –
2 | 9.8 | CC[C@H](C)n1cc(-c2ccc(C#N)cc2)c2ccc(NS(C)(=O)=O)cc21 | –
3 | > 10 | CC(C)n1cc(-c2ccc(C#N)cc2)c2ccc(NS(C)(=O)=O)cc21 | –
4 | > 10 | COc1ccc(C(c2ccccc2)c2c[nH]c3ccccc23)cc1 (stereo not drawn) | –
5 | > 10 | CCn1cc(-c2ccc(C#N)cc2)c2ccc(NS(C)(=O)=O)cc21 | –
6 | > 10 | Cc1cc(-c2cn(C(C)C)c3cc(NS(C)(=O)=O)ccc23)ccc1C#N | –
7 | > 10 | CC[C@@H](C)n1cc(-c2ccc(C#N)cc2)c2ccc(NS(C)(=O)=O)cc21 | –
8 | > 10 | Cn1cc(-c2ccc(C#N)cc2)c2ccc(NS(C)(=O)=O)cc21 | –
9 | 8.15 | CC(C)n1cc(-c2ccc(C#N)c(F)c2)c2ccc(NS(C)(=O)=O)cc21 | Tmax [2]: 4 h; half-life [3]: 19.8 h; Activity (Oryctolagus cuniculus [4]): Active; bioavailability [5]: 31.4%; Vd [6]: 2.3 L/kg; clearance [7]: 2.5 mL/min/kg; ED50 (Rattus norvegicus): 0.33 mg/kg; Activity (Oryctolagus cuniculus [8]): Active
10 | 0.0641 | CC(c1ccc(F)cc1)(c1c[nH]c2c(NS(C)(=O)=O)cccc12)C1CC1 (stereo not drawn) | –
